According to ChEMBL document CHEMBL3526127, “Absorption, elimination, and metabolism of CS-1036, a novel α-amylase inhibitor in rats and monkeys, and the relationship between gastrointestinal distribution and suppression of glucose absorption” (Drug Metab Dispos, 2013):

Columns and labels:
[1] = test system: Rattus norvegicus; experiment: Total drug excretion in F344 rat at 1 mg/kg, iv administered as single dose after 0 to 48 hrs by scintillation counting method; type: ADME, organism-based; design: dose 1 mg/kg, route intravenous; details: in vivo
Summary of the method: (§1)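 Fasted F344 rats (n = 4) received [14C]-labelled drug at 1 mg/kg (41.9 µCi/kg), iv via tail vein or oral. They were housed in metabolic cages. Urine and feces were collected to 168 h, and expired CO2 was trapped in 2-aminoethanol/2-methoxyethanol to 48 h. Radioactivity was counted by liquid scintillation, feces after homogenization. Results are % of dose.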

[2] = test system: Rattus norvegicus; experiment: Total drug excretion in F344 rat at 1 mg/kg, po administered as single dose after 0 to 48 hrs by scintillation counting method; type: ADME, organism-based; design: dose 1 mg/kg, route oral; details: in vivo; summary of the method: as §1
[3] = Drug metabolism in F344 rat feces assessed as 1,4-dideoxy-1,4-imino-D-arabinitol formation by LC-MS/MS method; type: ADME, tissue-based
[4] = Drug metabolism in human intestinal S9 fractions at 0.42 uCi/ml assessed as metabolite formation in presence of NADPH after 1 hr at 37 degC by LC-MS/MS method; type: ADME, Intestine; details: s9, 1 h
[5] = Drug excretion in cynomolgus monkey feces at 3 mg/kg, iv administered as single dose after 0 to 48 hrs by scintillation counting method; type: ADME, organism-based, Macaca fascicularis; design: dose 3 mg/kg, route intravenous; details: in vivo
Summary of the method: (§2)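 Fasted cynomolgus monkeys (n = 4) received [14C]-labelled drug at 3 mg/kg, iv via saphenous vein (191 µCi/kg) or orally by stomach catheter (156.5 µCi/kg). Urine, feces and water cage-wash were collected to 336 h. Samples were counted by liquid scintillation; feces were homogenized in 4-fold water. Results are % of dose, mean ± S.D.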

[6] = Drug excretion in cynomolgus monkey urine at 3 mg/kg, iv administered as single dose after 0 to 336 hrs by scintillation counting method; type: ADME, organism-based, Macaca fascicularis; design: dose 3 mg/kg, route intravenous; details: in vivo
[7] = Drug excretion in cynomolgus monkey urine at 3 mg/kg, po administered as single dose after 0 to 336 hrs by scintillation counting method; type: ADME, organism-based, Macaca fascicularis; design: dose 3 mg/kg, route oral; details: in vivo
[8] = Drug excretion in cynomolgus monkey feces at 3 mg/kg, po administered as single dose after 0 to 336 hrs by scintillation counting method; type: ADME, organism-based, Macaca fascicularis; design: dose 3 mg/kg, route oral; details: in vivo; summary of the method: as §2
[9] = Drug excretion in cynomolgus monkey urine at 3 mg/kg, po administered as single dose after 48 hrs by scintillation counting method; details: in vivo
[10] = Drug metabolism in monkey intestinal S9 fractions at 0.42 uCi/ml assessed as metabolite formation in presence of NADPH after 1 hr at 37 degC by LC-MS/MS method; details: cynomolgus monkey, s9, 1 h
[11] = Drug metabolism in anaerobic culture broth of monkey feces assessed as 1,4-dideoxy-1,4-imino-D-arabinitol formation at 63.5 uCi/ml after 24 hrs at 35 degC by LC-MS/MS method; details: cynomolgus monkey
[12] = AUC (0 to infinity) in cynomolgus monkey at 10 mg/kg, po administered as single dose by LC-MS/MS method; type: ADME, organism-based, Macaca fascicularis; design: time infinity, dose 10 mg/kg, route oral; details: plasma
Summary of the method: (§3)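 Fasted male F344 rats (146–185 g) or male cynomolgus monkeys (3.48–4.29 kg), n = 4 per dose, given single iv or oral dose of 0.3, 1.0, 3.0 or 10.0 mg/kg; monkeys dosed with 2-week washouts. Blood sampled to 48 h; plasma stored frozen. LC-MS/MS with deuterated internal standard. Noncompartmental analysis: AUClast by trapezoidal rule; AUC0–inf = AUClast + Ctz/terminal rate constant; mean ± S.D.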

[13] = AUClast in F344 rat at 1 mg/kg, iv administered as single dose by LC-MS/MS method; type: ADME, organism-based; design: time 0 - last, dose 1 mg/kg, route intravenous; details: plasma; summary of the method: as §3
[14] = Half life in cynomolgus monkey at 0.3 mg/kg, iv administered as single dose by LC-MS/MS method; type: ADME, organism-based, Macaca fascicularis; design: dose 0.3 mg/kg, route intravenous; details: in vivo
Summary of the method: (§4)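 Male F344 rats (146–185 g) and male cynomolgus monkeys (3.48–4.29 kg), n = 4 each, fasted overnight, received single iv or oral doses of 0.3, 1.0, 3.0 or 10.0 mg/kg. Monkeys had 2-week washouts between doses. Plasma was sampled to 48 h and assayed by LC-MS/MS with deuterated internal standard. Noncompartmental analysis: tmax observed; t1/2 by regression on ≥3 terminal log points; Vss = dose·AUMC/(AUC0–inf)²; Foral = oral/iv AUC0–inf at the same dose.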

[15] = test system: Rattus norvegicus; experiment: Reduction in plasma glucose in starch loaded po dosed ZDF rat; type: functional
Summary of the method: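 Male ZDF rats were acclimatized to 10 weeks of age and fasted overnight (n = 8 per group). They were given oral compound (0–0.1 mg/kg) in starch suspension (2 g/kg); a nonstarch control received water at 10 ml/kg. Plasma glucose was measured at −15 min (taken as baseline) and at 0.5, 1, 2 and 4 h with an automatic analyzer. ΔAUC of glucose change was calculated by the trapezoidal rule. ED50 came from a sigmoid Emax model bounded by the starch and nonstarch controls, and groups were compared by Dunnett test.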

[16] = Clearance in F344 rat at 0.3 mg/kg, iv administered as single dose by LC-MS/MS method; type: ADME, organism-based; design: dose 0.3 mg/kg, route intravenous; details: in vivo
Summary of the method: (§5)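 Fasted male F344 rats (146–185 g) and male cynomolgus monkeys (3.48–4.29 kg), n = 4 each, received a single iv dose; monkeys had 2-week washouts between doses. Blood was sampled up to 48 h and plasma stored at […]. Plasma parent was quantified by LC-MS/MS with a deuterated internal standard. CL = dose/AUC0–inf by noncompartmental analysis; mean ± S.D.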

[17] = Clearance in F344 rat at 10 mg/kg, iv administered as single dose by LC-MS/MS method; type: ADME, organism-based; design: dose 10 mg/kg, route intravenous; details: in vivo; summary of the method: as §5
[18] = Clearance in cynomolgus monkey at 0.3 mg/kg, iv administered as single dose by LC-MS/MS method; type: ADME, organism-based, Macaca fascicularis; design: dose 0.3 mg/kg, route intravenous; details: in vivo; summary of the method: as §5
[19] = Clearance in cynomolgus monkey at 1 mg/kg, iv administered as single dose by LC-MS/MS method; type: ADME, organism-based, Macaca fascicularis; design: dose 1 mg/kg, route intravenous; details: in vivo; summary of the method: as §5
[20] = Clearance in cynomolgus monkey at 10 mg/kg, iv administered as single dose by LC-MS/MS method; type: ADME, organism-based, Macaca fascicularis; design: dose 10 mg/kg, route intravenous; details: in vivo; summary of the method: as §5
[21] = Volume of distribution at steady state in F344 rat at 10 mg/kg, iv administered as single dose by LC-MS/MS method; type: ADME, organism-based; design: dose 10 mg/kg, route intravenous; details: in vivo, read-out: Vdss; summary of the method: as §4
[22] = Volume of distribution at steady state in cynomolgus monkey at 10 mg/kg, iv administered as single dose by LC-MS/MS method; type: ADME, organism-based, Macaca fascicularis; design: dose 10 mg/kg, route intravenous; details: in vivo, read-out: Vdss; summary of the method: as §4
[23] = Half life in F344 rat at 1 mg/kg, iv administered as single dose by LC-MS/MS method; type: ADME, organism-based; design: dose 1 mg/kg, route intravenous; details: in vivo
Summary of the method: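 Fasted male F344 rats (146–185 g, n = 4 per dose) received single i.v. CS-1036. Plasma was sampled up to 48 h and analysed by LC-MS/MS. t1/2 came from noncompartmental regression of three or more log-transformed terminal-phase points. Mean ± S.D.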

[24] = AUC (0 to infinity) in F344 rat at 1 mg/kg, po administered as single dose by LC-MS/MS method; type: ADME, organism-based; design: dose 1 mg/kg, route oral, time infinity; details: plasma; summary of the method: as §3
[25] = Half life in F344 rat at 3 mg/kg, po administered as single dose by LC-MS/MS method; type: ADME, organism-based; design: dose 3 mg/kg, route oral; details: in vivo; summary of the method: as §4

Question: Which results are given for `C[C@H]1O[C@@H](O[C@H]2[C@H](O)[C@@H](O)[C@@H](O[14C@H]3[14C@H](O)[14CH2]N[14C@@H]3[14CH2]O)O[C@@H]2CO)[C@H](O)[C@@H](O)[C@@H]1O`?
Answer: Drug excretion [1]: 86.96%; Drug excretion [2]: 93.26%; Drug metabolism [3]: metabolite_detected; Drug metabolism [4]: metabolite_not_detected; Drug excretion [5]: 0.46%; Drug excretion [6]: 81.13%; Drug excretion [7]: 5.67%; Drug excretion [8]: 88.13%; Drug excretion [9]: 2.9%; Drug metabolism [10]: metabolite_not_detected; Drug metabolism [11]: metabolite_detected

Question: With `C[C@H]1O[C@@H](O[C@H]2[C@H](O)[C@@H](O)[C@@H](O[C@H]3[C@H](O)CN[C@@H]3CO)O[C@@H]2CO)[C@H](O)[C@@H](O)[C@@H]1O` as the molecule, how does the AUC(0-inf) [12] read?
Answer: 894 ng·h/mL

Question: And the AUC(0-t) [13]?
Answer: 4920 ng·h/mL

Question: And the half-life [14]?
Answer: 2.51 h

Question: And the ED50 [15]?
Answer: 0.015 mg/kg

Question: What about the inhibition [15] of the same molecule?
Answer: Dose-dependent effect

Question: And the clearance [16]?
Answer: 2.73 mL/min/kg

Question: What about the clearance [17] of the same molecule?
Answer: 3.16 mL/min/kg

Question: What about the clearance [18] of the same molecule?
Answer: 2.55 mL/min/kg

Question: And the clearance [19]?
Answer: 2.84 mL/min/kg

Question: What about the clearance [20] of the same molecule?
Answer: 2.25 mL/min/kg

Question: What about the Vd [21] of the same molecule?
Answer: 0.222 L/kg

Question: What about the Vd [22] of the same molecule?
Answer: 0.217 L/kg

Question: What about the half-life [23] of the same molecule?
Answer: 18.4 h

Question: What about the AUC(0-inf) [24] of the same molecule?
Answer: 115 ng·h/mL

Question: What about the half-life [25] of the same molecule?
Answer: 4.16 h
